Test results: publication PMC3249179 (European Journal of Clinical Pharmacology, 2011)
Read-outs that look alike come from different tables or passages of the source. Marks after values point to notes of the source that are not given here.

What was measured:
[1] = APZ 3 mg with CYP3A4 inhibitor itraconazole 100 mg; Japanese EM subjects; cited from earlier work
[2] = format: in vivo, healthy Japanese male volunteers; conditions: for AUC ratio (period II/period I) / CL/F ratio (period II/period I) / Cmax ratio (period II/period I) / t1/2,z ratio (period II/period I) / tmax difference (period II − period I): APZ + FLV vs APZ alone; for AUC ratio (period II/period I) / CL/F ratio (period II/period I) / Cmax ratio (period II/period I) / t1/2,z ratio (period II/period I): geometric mean ratio; for tmax difference (period II − period I): mean difference
Summary of the method: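 Healthy Japanese men aged 20–40 y (BMI 18.5–25.0), CYP2D6-genotyped from blood DNA; 7 per genotype randomly selected. Period I: 3 mg APZ tablet orally, fasting; 34-day washout. Fluvoxamine pretreatment 6 days, then APZ given at SSRI steady state, fluvoxamine continued 14 days. Heparinized plasma sampled predose to 336 h, stored −20°C; APZ and DAPZ by LC-MS/MS. Mean ± SD; per-subject period II/I GMR.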

[3] = format: in vivo, healthy Japanese male volunteers; conditions: for AUC ratio (period II/period I) / CL/F ratio (period II/period I) / Cmax ratio (period II/period I) / t1/2,z ratio (period II/period I) / tmax difference (period II − period I): APZ + PRX vs APZ alone; for AUC ratio (period II/period I) / CL/F ratio (period II/period I) / Cmax ratio (period II/period I) / t1/2,z ratio (period II/period I): geometric mean ratio; for tmax difference (period II − period I): mean difference
[4] = test system: CYP2D6; test: Calculation of the contribution of CYP2D6 to APZ metabolism; design: species or system healthy Japanese male volunteers; conditions: before CYP inhibition
[5] = cited from earlier work
[6] = test system: CYP3A4; conditions: coadministration of FLV (100 mg q.d.); cited from earlier work
[7] = test system: CYP2D6; conditions: coadministration of FLV (100 mg q.d.); cited from earlier work
[8] = test system: CYP3A4; design: species or system healthy Japanese male volunteers; conditions: FLV 100 mg/day, calculated from APZ CL/F
[9] = clinical doses of PRX (20–30 mg q.d.); cited from earlier work
[10] = CYP2D6 EM, APZ + FLV 100 mg/day (period II), single oral 3 mg APZ, mean ± SD
[11] = CYP2D6 EM, APZ alone (period I), FLV group, single oral 3 mg APZ, mean ± SD
[12] = CYP2D6 IM, APZ + FLV 100 mg/day (period II), single oral 3 mg APZ, mean ± SD
[13] = CYP2D6 IM, APZ alone (period I), FLV group, single oral 3 mg APZ, mean ± SD
[14] = male, human, plasma, oral, 3 mg
[15] = CYP2D6 EM, APZ + PRX 20 mg/day (period II), single oral 3 mg APZ, mean ± SD
[16] = CYP2D6 EM, APZ alone (period I), PRX group, single oral 3 mg APZ, mean ± SD
[17] = CYP2D6 IM, APZ + PRX 20 mg/day (period II), single oral 3 mg APZ, mean ± SD
[18] = CYP2D6 IM, APZ alone (period I), PRX group, single oral 3 mg APZ, mean ± SD

O=C1CCc2ccc(OCCCCN3CCN(c4cccc(Cl)c4Cl)CC3)cc2N1 [Aripiprazole, aripiprazole]
decrease in CL/F [1]: 27%
CL/F [2, 10]: 2.03 ± 0.46 L/h
AUC ratio (period II/period I) ([2]; CYP2D6 EM): 1.63^a
CL/F ratio (period II/period I) ([2]; CYP2D6 EM): 0.61^a
Cmax ratio (period II/period I) ([2]; CYP2D6 EM): 1.39^a
t1/2,z ratio (period II/period I) ([2]; CYP2D6 EM): 1.44^a
CL/F [2, 11]: 3.30 ± 0.59 L/h
decrease in CL/F by coadministration of fluvoxamine ([2]; CYP2D6 EMs): 39%
CL/F [2, 12]: 1.26 ± 0.35 L/h
AUC ratio (period II/period I) ([2]; CYP2D6 IM): 1.65^a
CL/F ratio (period II/period I) ([2]; CYP2D6 IM): 0.60^a
Cmax ratio (period II/period I) ([2]; CYP2D6 IM): 1.27^a
t1/2,z ratio (period II/period I) ([2]; CYP2D6 IM): 1.49^a
tmax difference (period II − period I) ([2]; CYP2D6 IM): 0.00^b h
CL/F [2, 13]: 2.10 ± 0.69 L/h
decrease in CL/F by coadministration of fluvoxamine ([2]; CYP2D6 IMs): 40%
decrease in CL/F in period II (FLV) compared with period I ([2]; both the IM and EM subjects): approximately 40%
AUC [2, 14]: 1540 ng·h/mL
Cmax [2, 14]: 15.3 ± 3.4 ng/mL
half-life [2, 14]: 105 ± 6.8 h
tmax ([2]; male, human, plasma, oral, 3 mg, tmax, CYP2D6 IM, APZ alone (period I), FLV group, single oral 3 mg APZ, mean ± SD): 3 ± 1.8 h
AUC ([2]; male, human, plasma, po, 3 mg): 935 ± 173 ng·h/mL
Cmax ([2]; male, human, plasma, po, 3 mg): 14.7 ± 2.9 ng/mL
decrease in CL/F by coadministration of PRX ([3]; CYP2D6 EM subjects): 58%
increase in Cmax by coadministration of PRX ([3]; CYP2D6 EM subjects): 39%
CL/F [3, 15]: 2.22 ± 0.31 L/h
AUC ratio (period II/period I) ([3]; CYP2D6 EM): 2.40^a
CL/F ratio (period II/period I) ([3]; CYP2D6 EM): 0.42^a
Cmax ratio (period II/period I) ([3]; CYP2D6 EM): 1.39^a
t1/2,z ratio (period II/period I) ([3]; CYP2D6 EM): 1.83^a
CL/F [3, 16]: 5.42 ± 1.25 L/h
decrease in CL/F by coadministration of PRX ([3]; CYP2D6 IM subjects): 23%
CL/F [3, 17]: 1.78 ± 0.20 L/h
AUC ratio (period II/period I) ([3]; CYP2D6 IM): 1.30^a
CL/F ratio (period II/period I) ([3]; CYP2D6 IM): 0.77^a
Cmax ratio (period II/period I) ([3]; CYP2D6 IM): 1.27^a
t1/2,z ratio (period II/period I) ([3]; CYP2D6 IM): 1.21^a
CL/F [3, 18]: 2.32 ± 0.33 L/h
interindividual variability in CL/F ([3]; EM subjects of PRX group, APZ alone): 23 % CV
interindividual variability in CL/F ([3]; EM subjects, coadministration of PRX): 14 % CV
interindividual variability in CL/F ([3]; IM subjects of PRX group, APZ alone): 14 % CV
AUC [3, 14]: 1320 ng·h/mL
Cmax [3, 14]: 14.5 ± 3.4 ng/mL
half-life [3, 14]: 107 ± 18.9 h
tmax ([3]; male, human, plasma, oral, 3 mg, tmax, CYP2D6 IM, APZ alone (period I), PRX group, single oral 3 mg APZ, mean ± SD): 3.3 ± 1.6 h
tmax ([3]; male, human, plasma, oral, tmax, coadministration of APZ with PRX in period II): ~2 h
AUC ([3]; male, human, plasma, po, 3 mg): 582 ± 150 ng·h/mL
Cmax ([3]; male, human, plasma, po, 3 mg): 12.6 ± 2.6 ng/mL
half-life ([3]; male, human, plasma, po, 3 mg): 60.7 ± 9.2 h
percent contribution of CYP2D6 to total CL/F (metabolic activity) of APZ ([4]; CYP2D6 EM, FLV coadministration group): 40%
percent contribution of CYP2D6 to total CL/F (metabolic activity) of APZ ([4]; CYP2D6 EM, PRX coadministration group): 62%
percent contribution of CYP2D6 to total CL/F (metabolic activity) of APZ ([4]; CYP2D6 IM, FLV coadministration group): 18%
percent contribution of CYP2D6 to total CL/F (metabolic activity) of APZ ([4]; CYP2D6 IM, PRX coadministration group): 24%

O=c1ccc2ccc(OCCCCN3CCN(c4cccc(Cl)c4Cl)CC3)cc2[nH]1 [Dehydroaripiprazole, dehydroaripiprazole]
Cmax [2, 10]: 1.6 ± 0.2 ng/mL
t1/2,z [2, 10]: 227.8 ± 63.2 h
tmax [2, 10]: 72.0 ± 0.0 h
AUC ratio (period II/period I) ([2]; CYP2D6 EM): 2.05^a
Cmax ratio (period II/period I) ([2]; CYP2D6 EM): 1.23^a
t1/2,z ratio (period II/period I) ([2]; CYP2D6 EM): 2.00^a
tmax difference (period II − period I) ([2]; CYP2D6 EM): 12.00^b h
Cmax [2, 11]: 1.3 ± 0.3 ng/mL
t1/2,z [2, 11]: 115.0 ± 39.6 h
tmax [2, 11]: 60.0 ± 13.1 h
Cmax [2, 12]: 1.2 ± 0.3 ng/mL
tmax [2, 12]: 157.7 ± 36.3 h
Cmax ratio (period II/period I) ([2]; CYP2D6 IM): 0.95^a
tmax difference (period II − period I) ([2]; CYP2D6 IM): 37.71^b h
Cmax [2, 13]: 1.2 ± 0.3 ng/mL
tmax [2, 13]: 120.0 ± 41.6 h
Cmax [3, 15]: 0.9 ± 0.1 ng/mL
tmax [3, 15]: 89.1 ± 38.5 h
AUC ratio (period II/period I) ([3]; CYP2D6 EM): 1.21
Cmax ratio (period II/period I) ([3]; CYP2D6 EM): 0.67
t1/2,z ratio (period II/period I) ([3]; CYP2D6 EM): 1.91
tmax difference (period II − period I) ([3]; CYP2D6 EM): 37.71 h
Cmax [3, 16]: 1.3 ± 0.3 ng/mL
t1/2,z [3, 16]: 86.1 ± 10.7 h
tmax [3, 16]: 51.4 ± 16.6 h
Cmax [3, 17]: 0.8 ± 0.1 ng/mL
tmax [3, 17]: 133.7 ± 27.2 h
AUC ratio (period II/period I) ([3]; CYP2D6 IM): 0.89
Cmax ratio (period II/period I) ([3]; CYP2D6 IM): 0.88
t1/2,z ratio (period II/period I) ([3]; CYP2D6 IM): 0.73
tmax difference (period II − period I) ([3]; CYP2D6 IM): 30.71 h
Cmax [3, 18]: 1.0 ± 0.2 ng/mL
tmax [3, 18]: 103.0 ± 38.7 h
excretion in urine and feces [5]: almost no

COCCCC/C(=N\OCCN)c1ccc(C(F)(F)F)cc1 [FLV, fluvoxamine]
increase in blood concentration of CYP3A4 substrates [6]: several-fold
effect on the PK of desipramine and metoprolol (CYP2D6 substrates) [7]: without significantly affecting
percent inhibition of CYP3A4 by coadministration of FLV ([8]; CYP2D6 EM subjects): 64%
percent inhibition of CYP3A4 by coadministration of FLV ([8]; CYP2D6 IM subjects): 48%

Fc1ccc([C@@H]2CCNC[C@H]2COc2ccc3c(c2)OCO3)cc1 [PRX, paroxetine]
steady-state blood concentrations [9]: 35 to 43 ng/mL
